Bioassay records: PubChem, Broad Institute
Shown are actives, neighbours in structure and some others; about 1.4% of the full set was active somewhere.
INS-1E GSIS act – primary screen for activators of insulin secretion dependent on glucose, INS-1E cells, GLuc reporter luminescence; hit rate 0.61% among 370,000; INS-1E GLuc reporter insulin secretion, 2-3 h; activation, % at 16.6 µM;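 active = lowest replicate activation of at least 40%, so every replicate reaches that level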;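 note: 0% = median of neutral control wells and 100% = median of IBMX positive control wells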
STK33 inh – inhibitors of human STK33 kinase | inhibition, % at 10 µM | purified STK33, MBP phosphorylation, ADP-Glo luminescence | Q9BYT3 | hit rate 0.073% among 320,000;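 active = inhibition at or above 25%, using the most active replicate where run in duplicate; inactive = inhibition below 25%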
CDK5 p35 inh – CDK5/p35 (human) kinase inhibition | Q00535+Q15078 | Recombinant CDK5/p35, ADP-Glo luminescence, 60 min | inhibition, % at 10 µM | hit rate 0.01% among 330,000 | AID 488839;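 active = highest replicate inhibition of at least 50% and at least 75% of replicates reaching 50%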;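 note: plate controls were DMSO neutral control for no effect and GW8510 at 10 µM for full effect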
HIV Env fusion – HIV envelope-mediated fusion inhibition; HeLa-JRFL Env/CEM21 cell fusion, luciferase; inhibition, % at 12.3 µM; hit rate 1.1% among 360,000;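 active = mean replicate inhibition score of at least 50 and every replicate individually at or above 50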;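 note: 0% = plate neutral controls and 100% = maraviroc near 300 nM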
GSK3 alpha inh – human GSK-3 alpha kinase inhibition | inhibition, % at 10 µM | ADP-Glo luminescence, 60 min | hit rate 0.1% among 320,000 | P49840;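 active = more than half of replicates show inhibition above 20%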;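 note: GST-tagged GSK-3 alpha with peptide substrate and 25 µM ATP; 0% = DMSO neutral wells and 100% = GW8510 positive control wells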
GSK3beta inhib – inhibitors of human GSK3beta kinase. P49841. GST-GSK3beta kinase, ADP-Glo luminescence, 60 min; hits give low values. activity score (negative = inhibition), % at 10 µM. hit rate 0.038% among 300,000. AID 2097;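 active = more than half of replicate wells score below -50%, meaning over 50% inhibition versus plate controls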;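 note: 0% = median DMSO wells and -100% = median GW8510 positive control wells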
Target sequence (P49841 whole entry, looked up): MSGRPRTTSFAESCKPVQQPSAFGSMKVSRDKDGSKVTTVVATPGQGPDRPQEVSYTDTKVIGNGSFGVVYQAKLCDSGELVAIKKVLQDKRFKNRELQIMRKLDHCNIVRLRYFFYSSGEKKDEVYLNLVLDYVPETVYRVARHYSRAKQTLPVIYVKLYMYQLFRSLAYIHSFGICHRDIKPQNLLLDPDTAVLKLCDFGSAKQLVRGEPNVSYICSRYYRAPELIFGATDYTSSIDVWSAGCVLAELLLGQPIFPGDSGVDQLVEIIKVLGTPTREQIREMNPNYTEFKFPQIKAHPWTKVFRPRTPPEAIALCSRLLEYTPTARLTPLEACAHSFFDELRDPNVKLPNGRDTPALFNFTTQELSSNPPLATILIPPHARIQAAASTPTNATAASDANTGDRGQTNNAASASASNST
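Test system: GST-tagged human GSK3beta kinase, cell-free; evaluation: activity score scaled between in-plate DMSO and GW8510 controls; measured by: ADP-Glo luminescence; incubation: 60 min reaction, RT; benchmarks: DMSO and 20 µM GW8510; reagent: peptide substrate plus 25 µM ATP (final); medium: Tris/MgCl2 kinase buffer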
Numbers without * were called inactive; ? = inconclusive; . = not tested or not shown; [ ] = dose if it differs, or a comment.

SMILES	INS-1E GSIS act	STK33 inh	CDK5 p35 inh	HIV Env fusion	GSK3 alpha inh	GSK3beta inhib
COC(=O)c1ccccc1NC(=O)Cn1cnc2c(cnn2-c2ccc(C)c(C)c2)c1=O	.	1	.	.	4	1
COc1ccc2cc(-c3cc(C(=O)OCC(=O)NC4CCS(=O)(=O)C4)c4ccccc4n3)ccc2c1 (configuration not stated)	91*	-1	0	-55	0	2
Nc1cc(-c2ccc(Br)cc2)nn1S(=O)(=O)c1ccccc1	12	0	2	?	-3	0
C[C@@H]1CN([C@@H](C)CO)C(=O)c2cc(NS(=O)(=O)c3cn(C)cn3)ccc2O[C@@H](C)CCCCO[C@H]1CN(C)C(=O)CCC(F)(F)F	2	.	.	5[16.7 µM]	.	.
COc1ccc(OC)c(Nc2c3c(nc4ccccc24)CCC3)c1	18	0	-1	-151	-2	-1
COCOCCn1cc(CN2CCS(=O)(=O)N(Cc3ccc(-c4ccc(Cl)cc4)cc3)C(C)C2=O)nn1 (configuration not stated)	2	.	.	57*	.	.
O=C(N[C@H]1CC[C@@H](CC(=O)N2CCc3ccccc3C2)O[C@H]1CO)C1CC1	9	.	.	-28[16.7 µM]	.	.
COc1ccc(CNCC(O)COc2ccc(C(C)(C)c3ccccc3)cc2)cc1 (configuration not stated)	73*	0	-1	5	0	-2
CCSc1ccc(-c2nn(-c3ccccc3)cc2/C=C(/C#N)C(=O)NCCCOC)cc1	64*	0	0	-3	-3	.
CCc1cc(-c2nnn(-c3cc(C(C)C)ccc3C)c2CC)ccc1-c1cn(CCc2c[nH]c3ccccc23)nn1	-2	.	.	84*	.	.
Cc1nn(Cc2cccc(C(=O)Nc3ccn(Cc4c(F)c(F)cc(F)c4F)n3)c2)c(C)c1[N+](=O)[O-]	-5	0	2	56*	-2	2
COC(=O)[C@@]1(Cc2ccccc2)[C@H]2C(=O)N(Cc3ccccc3)C(=O)[C@H]2[C@H]2CN=C(SCc3ccc(C#N)cc3)N21	-19	.	0	69*	.	.
C=CCNc1nc(N)c([N+](=O)[O-])c(NCCO)n1	82*	-1	4	2	-3	-18
CCOC(=O)c1ccc(-n2c(-c3ccco3)nc3ccccc3c2=O)cc1	.	0	1	-3	0	2
COc1ccc(NC(=O)Nc2ccc3c(c2)C(=O)N([C@H](C)CO)C[C@H](C)[C@@H](CN(C)C(=O)CCCN(C)C)OCCCC[C@H](C)O3)cc1	28	.	.	20[16.7 µM]	.	.
Cc1ccc(OCC(=O)NC(=S)Nc2cccc(NC(=O)c3ccccc3)c2)cc1	49*	0	2	15	0	1
COc1ccc(NC(=O)C2CCCN(c3c4c(nc5ncnn35)CCC4)C2)cc1OC (configuration not stated)	.	0	1	3	-2	-11
O=C(NCC1CCCCC1)[C@@H]1N[C@@H]2c3ccc(C4=CCCC4)c(=O)n3C[C@@H]2[C@H]1CO	20	.	.	.	.	.
CCNc1nc(NC(C)C)nc(N(C#N)C(C)C(=O)N(C)C)n1 (configuration not stated)	.	1	-1	.	-3	1
CC(=O)C1CCC2C3CC=C4CC(SC(=N)N)CCC4(C)C3CCC12C (configuration not stated)	284*	.	1	-11	.	.
C[C@@H]1CN([C@@H](C)CO)C(=O)Cc2cc(NC(=O)Cc3ccccc3)ccc2O[C@H]1CN(C)S(=O)(=O)c1cn(C)cn1	12	.	.	16[16.7 µM]	.	.
C[C@H](C(=O)N(C)C[C@H]1OCc2ccccc2-c2ccccc2C(=O)N([C@@H](C)CO)C[C@H]1C)c1ccccc1	1	.	.	21[16.7 µM]	.	.
O=c1c2ccccc2sn1-c1ccccc1F	86*	.	.	20	.	.
O=C(N/C(=C\c1ccccc1)C(=O)N1CCN(CCO)CC1)c1ccccc1	-4	-4	2	79*	-2	-2
CN(C)CC(=O)Nc1ccc2c(c1)[C@H]1C[C@@H](CC(=O)NCc3ccc4c(c3)OCO4)O[C@H](CO)[C@H]1O2	1	.	.	0[16.7 µM]	.	.
Cn1nc(C2CC2)cc1NC(=O)C1(C)CCN1C(=O)c1ccccc1CCc1ccccc1 (configuration not stated)	.	.	.	64*	.	.
CCOc1ncccc1C(=O)NCc1ccc(C)cc1	45*	-1	0	-25	-3	2
O/N=C/c1cn(-c2ccccc2)nc1-c1cccnc1	23	0	1	-7	71*	-29
